Laboratory results reported in ChEMBL document CHEMBL3588831, “Synthesis and in Vivo Evaluation of [123I]Melanin-Targeted Agents” (J Med Chem, 2015).

Experiments:
Liver [1] = experiment: Biodistribution in liver of C57BL/6J mouse bearing mouse B16F0 cells at 0.37 to 1.85 MBq, iv after 3 hrs by gamma counting method; assay type: ADME, organism-based; settings: in vivo
In short: (§1)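 Female C57BL/6J mice (5−6 weeks), s.c. inoculated on left flank with 3 × 10^5 B16F0 cells in Ca2+/Mg2+-free PBS, used 11 days later (tumors 2−12 mm). Radiotracer given via tail vein in 100 μL (~0.37 MBq for 1−24 h, 1.85 MBq for 48 h). Organs dissected, weighed, γ-counted, decay corrected. Expressed as % ID/g against injected-dose dilutions. Mean ± SEM, n = 5.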

Mus musculus [2] = experiment: Biodistribution in small gastrointestinal tract of C57BL/6J mouse bearing mouse B16F0 cells at 0.37 to 1.85 MBq, iv after 3 hrs by gamma counting method; assay type: ADME, organism-based, Small intestine; settings: in vivo; in short: as §1
Kidney [3] = experiment: Biodistribution in kidney of C57BL/6J mouse bearing mouse B16F0 cells at 0.37 to 1.85 MBq, iv after 48 hrs by gamma counting method; assay type: ADME, organism-based; settings: in vivo; in short: as §1
Mus musculus [4] = experiment: Whole body clearance in C57BL/6J mouse bearing mouse B16F0 cells at 0.37 to 1.85 MBq, iv after 16 hrs by gamma counting method; assay type: ADME, organism-based; settings: in vivo
[5] = Stability in urine of C57BL/6J mouse bearing mouse B16F0 cells assessed as drug degradation at 0.37 to 1.85 MBq, iv after 24 hrs by radio-HPLC and radio-TLC method; assay type: ADME, organism-based; settings: in vivo, in the assay text read “20 MBq” for “0.37 to 1.85 MBq”
In short: (§2)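 Tumor-bearing C57BL/6J mice were sampled 3 and 24 h after i.v. tracer. Tissue was sonicated in CH3CN/water (3:2) with cold iodo standard and KI, then centrifuged. Urine was diluted and spiked; plasma was spiked, with CH3CN precipitation for TLC. Intact fraction came from silica radio-TLC (spot matching standard Rf) and radio-HPLC with precolumn/C18 column switching.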

Liver [6] = experiment: Biodistribution in liver of C57BL/6J mouse bearing mouse B16F0 cells at 0.37 to 1.85 MBq, iv after 6 hrs by gamma counting method; assay type: ADME, organism-based; settings: in vivo; in short: as §1
Mus musculus [7] = experiment: Biodistribution in thyroid gland of C57BL/6J mouse bearing mouse B16F0 cells at 0.37 to 1.85 MBq, iv after 48 hrs by gamma counting method; assay type: ADME, organism-based; settings: in vivo; in short: as §1
[8] = Ratio of AUC in tumor to skin of C57BL/6J mouse bearing mouse B16F0 cells at 0.37 to 1.85 MBq, iv by gamma counting method; assay type: ADME, organism-based; settings: in vivo
In short: (§3)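 Biodistribution in B16F0-bearing C57BL/6J mice given i.v. tail-vein tracer (~0.37 MBq for 1–24 h, 1.85 MBq for 48 h). Sacrifice at 1, 3, 6, 16, 24 and 48 h, then organs dissected, weighed and γ-counted as decay-corrected % ID/g. Tumor AUC divided by each organ AUC; mean of ratios ± SEM, n = 5.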

Liver [9] = experiment: Biodistribution in liver of C57BL/6J mouse bearing mouse B16F0 cells at 0.37 to 1.85 MBq, iv after 16 hrs by gamma counting method; assay type: ADME, organism-based; settings: in vivo; in short: as §1
Kidney [10] = experiment: Biodistribution in kidney of C57BL/6J mouse bearing mouse B16F0 cells at 0.37 to 1.85 MBq, iv after 3 hrs by gamma counting method; assay type: ADME, organism-based; settings: in vivo; in short: as §1
Mus musculus [11] = experiment: Biodistribution in eyes of C57BL/6J mouse bearing mouse B16F0 cells at 0.37 to 1.85 MBq, iv after 1 hr by gamma counting method; assay type: ADME, organism-based, Eye; settings: in vivo; in short: as §1
Mus musculus [12] = experiment: Biodistribution in thyroid gland of C57BL/6J mouse bearing mouse B16F0 cells at 0.37 to 1.85 MBq, iv after 16 hrs by gamma counting method; assay type: ADME, organism-based; settings: in vivo; in short: as §1
Spleen [13] = experiment: Biodistribution in spleen of C57BL/6J mouse bearing mouse B16F0 cells at 0.37 to 1.85 MBq, iv after 24 hrs by gamma counting method; assay type: ADME, organism-based; settings: in vivo; in short: as §1
Mus musculus [14] = experiment: Biodistribution in eyes of C57BL/6J mouse bearing mouse B16F0 cells at 0.37 to 1.85 MBq, iv after 24 hrs by gamma counting method; assay type: ADME, organism-based, Eye; settings: in vivo; in short: as §1
[15] = Stability in eyes of C57BL/6J mouse bearing mouse B16F0 cells assessed as intact parent compound level at 0.37 to 1.85 MBq, iv after 3 hrs by radio-HPLC and radio-TLC method; assay type: ADME, organism-based, Eye; settings: in the assay text read “20 MBq” for “0.37 to 1.85 MBq”, read-out: Stability; in short: as §2
Mus musculus [16] = experiment: Biodistribution in eyes of C57BL/6J mouse bearing mouse B16F0 cells at 0.37 to 1.85 MBq, iv after 16 hrs by gamma counting method; assay type: ADME, organism-based, Eye; settings: in vivo; in short: as §1
[17] = Ratio of AUC in tumor to eyes of C57BL/6J mouse bearing mouse B16F0 cells at 0.37 to 1.85 MBq, iv by gamma counting method; assay type: ADME, organism-based; settings: in vivo; in short: as §3
Mus musculus [18] = experiment: Biodistribution in small gastrointestinal tract of C57BL/6J mouse bearing mouse B16F0 cells at 0.37 to 1.85 MBq, iv after 6 hrs by gamma counting method; assay type: ADME, organism-based, Small intestine; settings: in vivo; in short: as §1
Mus musculus [19] = experiment: Biodistribution in large gastrointestinal tract of C57BL/6J mouse bearing mouse B16F0 cells at 0.37 to 1.85 MBq, iv after 3 hrs by gamma counting method; assay type: ADME, organism-based, Large intestine; settings: in vivo; in short: as §1
Mus musculus [20] = experiment: Biodistribution in large gastrointestinal tract of C57BL/6J mouse bearing mouse B16F0 cells at 0.37 to 1.85 MBq, iv after 16 hrs by gamma counting method; assay type: ADME, organism-based, Large intestine; settings: in vivo; in short: as §1
Kidney [21] = experiment: Biodistribution in kidney of C57BL/6J mouse bearing mouse B16F0 cells at 0.37 to 1.85 MBq, iv after 24 hrs by gamma counting method; assay type: ADME, organism-based; settings: in vivo; in short: as §1
Mus musculus [22] = experiment: Biodistribution in eyes of C57BL/6J mouse bearing mouse B16F0 cells at 0.37 to 1.85 MBq, iv after 48 hrs by gamma counting method; assay type: ADME, organism-based, Eye; settings: in vivo; in short: as §1
[23] = Ratio of AUC in tumor to bone of C57BL/6J mouse bearing mouse B16F0 cells at 0.37 to 1.85 MBq, iv by gamma counting method; assay type: ADME, organism-based; settings: in vivo; in short: as §3
Mus musculus [24] = experiment: Biodistribution in tumor of C57BL/6J mouse bearing mouse B16F0 cells at 0.37 to 1.85 MBq, iv after 3 hrs by gamma counting method; assay type: ADME, organism-based; settings: in vivo; in short: as §1
Mus musculus [25] = experiment: Biodistribution in small gastrointestinal tract of C57BL/6J mouse bearing mouse B16F0 cells at 0.37 to 1.85 MBq, iv after 48 hrs by gamma counting method; assay type: ADME, organism-based; settings: in vivo; in short: as §1
[26] = Drug distribution in eyes of C57BL/6J mouse bearing mouse B16F0 cells at 18 to 20 MBq, iv measured over 72 hrs by SPECT imaging study; assay type: ADME, organism-based, Eye; settings: in vivo
In short: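 Female C57BL/6J mice (5–6 weeks) were inoculated s.c. on the left flank with 3 × 10^5 B16F0 cells in PBS and used after 11 days, with tumors 2–12 mm. Each received 18–20 MBq in 100 μL by lateral tail vein (n = 3 per tracer). Planar SPECT was done under isoflurane at 10–60 min, 3, 6, 24, 48 and 72 h. ROI pixel values were decay-corrected.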

Spleen [27] = experiment: Biodistribution in spleen of C57BL/6J mouse bearing mouse B16F0 cells at 0.37 to 1.85 MBq, iv after 1 hr by gamma counting method; assay type: ADME, organism-based; settings: in vivo; in short: as §1
Mus musculus [28] = experiment: Biodistribution in thyroid gland of C57BL/6J mouse bearing mouse B16F0 cells at 0.37 to 1.85 MBq, iv after 1 hr by gamma counting method; assay type: ADME, organism-based; settings: in vivo; in short: as §1

Drug uptake (Liver [1]) | Drug uptake (Mus musculus [2]) | Drug uptake (Kidney [3]) | CL (Mus musculus [4]) | Stability [5] | Drug uptake (Liver [6]) | Drug uptake (Mus musculus [7]) | Ratio [8] | Drug uptake (Liver [9]) | Drug uptake (Kidney [10]) | Drug uptake (Mus musculus [11]) | Drug uptake (Mus musculus [12]) | Drug uptake (Spleen [13]) | Drug uptake (Mus musculus [14]) | remaining at 3 h [15] | Drug uptake (Mus musculus [16]) | Ratio [17] | Drug uptake (Mus musculus [18]) | Drug uptake (Mus musculus [19]) | Drug uptake (Mus musculus [20]) | SMILES | other results
5.6 % ID/g | 15.2 % ID/g | 0.2 % ID/g | > 98% | Unstable | 3.1 % ID/g | 3.4 % ID/g | 23.1 | 0.7 % ID/g | 8.4 % ID/g | 18.2 % ID/g | 1 % ID/g | 0.05 % ID/g | 18.4 % ID/g | 90% | 22.1 % ID/g | 0.42 | 2.6 % ID/g | 21.4 % ID/g | 1.4 % ID/g | O=C(CN1Cc2ccccc2C1=O)N1C[C@H]2CN(Cc3ccc([123I])cc3)C[C@H]2C1 | Drug uptake (Kidney [21]): 0.5 % ID/g; Drug uptake (Mus musculus [22]): 15.8 % ID/g; Ratio [23]: 25; Drug uptake (Mus musculus [24]): 10.8 % ID/g; Drug uptake (Mus musculus [25]): 0.1 % ID/g; Drug uptake [26]: Active; Drug uptake (Spleen [27]): 0.2 % ID/g; Drug uptake (Mus musculus [28]): 1.9 % ID/g
13.2 % ID/g | 63.8 % ID/g | 0.4 % ID/g | > 98% | Unstable | 6.3 % ID/g | 2.1 % ID/g | 40.9 | 0.9 % ID/g | 9 % ID/g | 40.3 % ID/g | 2.5 % ID/g | 0.2 % ID/g | 30.8 % ID/g | 60% | 28.6 % ID/g | 0.52 | 11.5 % ID/g | 59.6 % ID/g | 2.3 % ID/g | O=C(c1ccc2c(n1)NCCC2)N1CCN(Cc2ccc([123I])cc2)CC1 | Drug uptake (Kidney [21]): 1 % ID/g; Drug uptake (Mus musculus [22]): 19 % ID/g; Ratio [23]: 65.5; Drug uptake (Mus musculus [24]): 32.1 % ID/g; Drug uptake (Mus musculus [25]): 0.1 % ID/g; Drug uptake [26]: Active; Drug uptake (Spleen [27]): 3.5 % ID/g; Drug uptake (Mus musculus [28]): 5.1 % ID/g
13.4 % ID/g | 14.1 % ID/g | 0.5 % ID/g | > 98% | Unstable | 10.1 % ID/g | 5.3 % ID/g | 45.3 | 2.4 % ID/g | 6.2 % ID/g | 32 % ID/g | 1.6 % ID/g | 0.5 % ID/g | 35.1 % ID/g | 60% | 32.9 % ID/g | 0.47 | 6.1 % ID/g | 11.9 % ID/g | 1.8 % ID/g | O=C(c1ccc2cccnc2n1)N1CCN(Cc2ccc([123I])cc2)CC1 | Drug uptake (Kidney [21]): 1.4 % ID/g; Drug uptake (Mus musculus [22]): 31.6 % ID/g; Ratio [23]: 44; Drug uptake (Mus musculus [24]): 20 % ID/g; Drug uptake (Mus musculus [25]): 0.2 % ID/g; Drug uptake [26]: Active; Drug uptake (Spleen [27]): 2.6 % ID/g; Drug uptake (Mus musculus [28]): 2.3 % ID/g
38.8 % ID/g | 12 % ID/g | 0.3 % ID/g | > 98% | Unstable | 35.1 % ID/g | 2.4 % ID/g | 24.4 | 7.1 % ID/g | 7.4 % ID/g | 13.7 % ID/g | 2.3 % ID/g | 1.2 % ID/g | 41.4 % ID/g | 90% | 40.4 % ID/g | 0.44 | 9.8 % ID/g | 10.9 % ID/g | 8.1 % ID/g | O=C(CN1Cc2ccccc2C1=O)NC1CCN(Cc2ccc([123I])cc2)CC1 | Drug uptake (Kidney [21]): 1.9 % ID/g; Drug uptake (Mus musculus [22]): 38.7 % ID/g; Ratio [23]: 65.8; Drug uptake (Mus musculus [24]): 11.6 % ID/g; Drug uptake (Mus musculus [25]): 0.3 % ID/g; Drug uptake [26]: Active; Drug uptake (Spleen [27]): 9.6 % ID/g; Drug uptake (Mus musculus [28]): 3.4 % ID/g
